Test results from EPA's CvTdb concentration-time database.

Experiments:
Rat [1] = test: concentration in kidney after dosing; conditions: 24 h; dosed: Perfluorodecanoic acid; 10 mg/kg; oral; Male; Harlan Sprague Dawley
Rat [2] = test: concentration in liver after dosing; conditions: 1 h; dosed: Perfluorodecanoic acid; 10 mg/kg; oral; Female; Harlan Sprague Dawley
Rat [3] = test: concentration in kidney after dosing; conditions: 1848 h; dosed: Perfluorodecanoic acid; 10 mg/kg; oral; Male; Harlan Sprague Dawley
Rat [4] = test: concentration in plasma after dosing; conditions: dosed: dichloroacetic acid, 10 mg/kg, oral, Male, Harlan Sprague Dawley
Rat [5] = test: concentration in plasma after dosing; conditions: dosed: dichloroacetic acid, 100 mg/kg, oral, Male, F344
human [6] = test: concentration in plasma after dosing; negative times count back from the end of exposure; conditions: dosed: trichloroethylene, 100 ppm, inhalation, duration: 4 hr, person, during exposure
Outline: (§1)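 Sampling and analytical methods are those of each source and frequently went unreported. The concentration-versus-time and amount-versus-time points were compiled from published in vivo toxicokinetic studies and two structured collections. Most were digitised from plot screenshots with WebPlotDigitizer, with others copied from tables, in the reported units.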

Rat [7] = test: concentration in plasma after dosing; conditions: dosed: dichloroacetic acid, 40 mg/kg, oral, Female, Harlan Sprague Dawley
Rat [8] = test: concentration in plasma after dosing; conditions: 22 h; dosed: Primidone; 130 mg/kg; oral; Female; F344
Rat [9] = test: concentration in plasma after dosing; conditions: 3 h; dosed: Primidone; 30 mg/kg; oral; Male; F344
Rat [10] = test: concentration in plasma after dosing; conditions: 9 h; dosed: Primidone; 30 mg/kg; oral; Female; F344
Rat [11] = test: concentration in plasma after dosing; conditions: 2 h; dosed: Wyeth-14643; 2.0 mg/kg; oral; Male; Sprague-Dawley
human [12] = test: concentration in blood after dosing; conditions: dosed: trichloroethylene, 100 ppm, inhalation, duration: 6 hr, person
Outline: as §1

human [13] = conditions: dosed: tetrachloroethylene, 144 ppm, inhalation, duration: 4 hr, male
Outline: as §1

Rat [14] = test: concentration in kidney after dosing; conditions: 0.5 h; dosed: Fluorotelomer alcohol 8+2; 24 mg/kg; oral; Male; Harlan Sprague Dawley
Rat [15] = test: concentration in brain after dosing; conditions: 0.5 h; dosed: Fluorotelomer alcohol 8+2; 80 mg/kg; oral; Female; Harlan Sprague Dawley
Rat [16] = test: concentration in liver after dosing; conditions: 1 h; dosed: Fluorotelomer alcohol 8+2; 80 mg/kg; oral; Female; Harlan Sprague Dawley
Rat [17] = test: concentration in liver after dosing; conditions: 1 h; dosed: Fluorotelomer alcohol 8+2; 80 mg/kg; oral; Female; Harlan Sprague Dawley; remark: listed apart in the source
Rat [18] = test: concentration in kidney after dosing; conditions: 12 h; dosed: Fluorotelomer alcohol 8+2; 80 mg/kg; oral; Female; Harlan Sprague Dawley
Rat [19] = test: concentration in brain after dosing; conditions: 1 h; dosed: Fluorotelomer alcohol 8+2; 24 mg/kg; oral; Male; Harlan Sprague Dawley
Rat [20] = test: concentration in brain after dosing; conditions: 6 h; dosed: Fluorotelomer alcohol 8+2; 24 mg/kg; oral; Male; Harlan Sprague Dawley
Rat [21] = test: concentration in brain after dosing; conditions: 1 h; dosed: Fluorotelomer alcohol 8+2; 24 mg/kg; oral; Male; Harlan Sprague Dawley; remark: listed apart in the source
Rat [22] = test: concentration in liver after dosing; conditions: 1 h; dosed: Fluorotelomer alcohol 8+2; 24 mg/kg; oral; Male; Harlan Sprague Dawley
Rat [23] = test: concentration in heart after dosing; conditions: 40 min; dosed: Thiodiglycolic Acid; 20 mg/kg; iv; Male; Harlan Sprague Dawley
Rat [24] = test: concentration in liver after dosing; conditions: 6.667 h; dosed: Thiodiglycolic Acid; 20 mg/kg; iv; Female; Harlan Sprague Dawley
Rat [25] = test: concentration in plasma after dosing; conditions: 10 min; dosed: Thiodiglycolic Acid; 20 mg/kg; iv; Female; Harlan Sprague Dawley
Rat [26] = test: concentration in thymus after dosing; conditions: 20 min; dosed: Thiodiglycolic Acid; 20 mg/kg; iv; Female; F344
Rat [27] = test: concentration in thymus after dosing; conditions: 2 h; dosed: Bis 2-Chloroethoxy Methane; 20 mg/kg; iv; Male; F344
Rat [28] = test: concentration in thymus after dosing; conditions: 1 h; dosed: Bis 2-Chloroethoxy Methane; 20 mg/kg; iv; Male; F344
Rat [29] = test: concentration in plasma after dosing; conditions: 3 h; dosed: Bis 2-Chloroethoxy Methane; 20 mg/kg; iv; Female; F344
Rat [30] = test: concentration in plasma after dosing; conditions: 40 min; dosed: Bis 2-Chloroethoxy Methane; 20 mg/kg; iv; Female; F344
Rat [31] = test: concentration in heart after dosing; conditions: 20 min; dosed: Bis 2-Chloroethoxy Methane; 20 mg/kg; iv; Female; F344
Rat [32] = test: concentration in plasma after dosing; conditions: 20 min; dosed: Bis 2-Chloroethoxy Methane; 20 mg/kg; iv; Male; F344
Rat [33] = test: concentration in plasma after dosing; conditions: 20 min; dosed: Di-n-butyl phthalate; 50 mg/kg; oral; Male; Sprague-Dawley
Rat [34] = test: concentration in plasma after dosing; conditions: 5 h; dosed: Di-n-butyl phthalate; 20 mg/kg; iv; Male; Sprague-Dawley
Rat [35] = test: concentration in plasma after dosing; conditions: 1 h; dosed: Di-n-butyl phthalate; 100 mg/kg; oral; Male; Sprague-Dawley

SMILES: O=C(O)C(F)(F)C(F)(F)C(F)(F)C(F)(F)C(F)(F)C(F)(F)C(F)(F)C(F)(F)C(F)(F)F [Perfluorodecanoic acid]
- concentration in kidney (Rat [1]): 29300 ng/g
- concentration in liver (Rat [2]): 48000 ng/g
- concentration in kidney (Rat [3]): 6050 ng/g

SMILES: O=C(O)C(Cl)Cl [dichloroacetic acid]
- concentration in plasma (Rat [4]; 10 min): 438 ng/mL
- concentration in plasma (Rat [4]; 50 min): 158 ng/mL
- concentration in plasma (Rat [5]; 5 min): 7120 ng/mL
- concentration in plasma (Rat [5]; 2 h): 41300 ng/mL
- concentration in plasma (human [6]; -1 h): 5 ng/mL
- concentration in plasma (human [6]; -2 h): 4 ng/mL
- concentration in plasma (human [6]; -3 h): 5 ng/mL
- concentration in plasma (Rat [7]; 20 min): 8110 ng/mL
- concentration in plasma (Rat [7]; 2 h): 2680 ng/mL

SMILES: CCC1(c2ccccc2)C(=O)NC(=O)NC1=O [Phenobarbital]
- concentration in plasma (Rat [8]): 2490 ng/mL
- concentration in plasma (Rat [9]): 2460 ng/mL
- concentration in plasma (Rat [10]): 990 ng/mL

SMILES: Cc1cccc(Nc2cc(Cl)nc(SCC(=O)O)n2)c1C
- concentration in plasma (Rat [11]): 925 ng/mL

SMILES: O=C(O)C(Cl)(Cl)Cl [trichloroacetic acid]
- concentration in blood (human [12]; 0 h): 11900 ng/mL
- concentration in blood (human [12]; 18 h): 32600 ng/mL
- concentration in blood (human [12]; 24 h): 50300 ng/mL
- concentration in blood (human [12]; 42 h): 32200 ng/mL
- concentration in blood (human [12]; 48 h): 51100 ng/mL
- concentration in blood (human [12]; 66 h): 51000 ng/mL
- concentration in blood (human [12]; 72 h): 55100 ng/mL
- concentration in blood (human [12]; 90 h): 49000 ng/mL
- concentration in blood (human [12]; 96 h): 64900 ng/mL
- concentration in blood (human [12]; 160 h): 28900 ng/mL
- amount in urine after dosing (human [13]; 22 h): 6.91 mg
- amount in urine after dosing (human [13]; 46 h): 2.33 mg
- amount in urine after dosing (human [13]; 70 h): 2.17 mg

SMILES: OCCC(F)(F)C(F)(F)C(F)(F)C(F)(F)C(F)(F)C(F)(F)C(F)(F)C(F)(F)F [Fluorotelomer alcohol 8+2]
- concentration in kidney (Rat [14]): 1800 ng/g
- concentration in brain (Rat [15]): 2670 ng/g
- concentration in liver (Rat [16]): 5950 ng/g
- concentration in liver (Rat [17]): 7790 ng/g
- concentration in kidney (Rat [18]): 351 ng/g
- concentration in brain (Rat [19]): 2520 ng/g
- concentration in brain (Rat [20]): 544 ng/g
- concentration in brain (Rat [21]): 2020 ng/g
- concentration in liver (Rat [22]): 4650 ng/g

SMILES: O=C(O)CSCC(=O)O [Thiodiglycolic Acid]
- concentration in heart (Rat [23]): 2020 ng/g
- concentration in liver (Rat [24]): 7630 ng/g
- concentration in plasma (Rat [25]): 38100 ng/mL
- concentration in thymus (Rat [26]): 4680 ng/g

SMILES: ClCCOCOCCCl [Bis 2-Chloroethoxy Methane]
- concentration in thymus (Rat [27]): 153 ng/g
- concentration in thymus (Rat [28]): 5370 ng/g
- concentration in plasma (Rat [29]): 65.2 ng/mL
- concentration in plasma (Rat [30]): 1720 ng/mL
- concentration in heart (Rat [31]): 6800 ng/g
- concentration in plasma (Rat [32]): 3180 ng/mL

SMILES: CCCCOC(=O)c1ccccc1C(=O)O [Mono-n-butyl phthalate]
- concentration in plasma (Rat [33]): 16800 ng/mL
- concentration in plasma (Rat [34]): 1030 ng/mL
- concentration in plasma (Rat [35]): 27100 ng/mL
